Test results reported in article PMC10134466 (ACS Omega, 2023).

How the values were obtained:
[1] = test system: BT-474 cells; experiment: CellTox Green cytotoxicity assay: cell lysis; type: cell-based, human; conditions: dosed at IC50; 1, 6, 12, 24 h post exposure
[2] = test system: CCD1065SK HDF; experiment: 2D dose–response assay; type: cell-based, human; conditions: 24 h treatment, nontumorigenic fibroblasts
Summary of the method: (§1)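 Cells were trypsinized, seeded at 250,000 cells/mL in 96-well plates and cultured 24 h before dosing. Test compound was dissolved in 100% DMSO and serially diluted 1:2 in media to 5000–40 μg/mL dosing solutions, which were diluted 10-fold in the well (final DMSO ≤1%), in triplicate. Plates were incubated 24 h at 37 °C, 5% CO2, then viability was read by CCK-8. Controls: cell-free media and untreated cells. Absolute IC50 was calculated.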

[3] = test system: AU565 human breast adenocarcinoma cells; experiment: 2D dose–response assay; type: cell-based; conditions: 24 h treatment, n = 3/dose
Summary of the method: as §1

[4] = test system: BT-474 3D spheroids; experiment: 3D dose–response assay, liquid-overlay spheroids; type: cell-based, human; conditions: 24 h treatment, n = 3/dose
Summary of the method: (§2)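 Spheroids formed by liquid overlay: 250,000 cells/mL in round-bottom nonadherent wells with 2.5% v/v Matrigel, centrifuged 10 min at 1000 rpm, then matured 4 days. Test compound DMSO stocks were serially diluted 1:2 to 10,000–80 μg/mL and diluted 10-fold in wells (final DMSO ≤1% v/v), in triplicate. Incubation 24 h at 37 °C, 5% CO2; viability by CellTiter 3D luminescence. Absolute IC50 by nonlinear regression.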

[5] = test system: MDA-MB-231 3D spheroids; experiment: 3D dose–response assay, liquid-overlay spheroids; type: cell-based, human; conditions: 24 h treatment, n = 3/dose
Summary of the method: as §2

[6] = test system: MDA-MB-231 triple negative human breast adenocarcinoma cells; experiment: 2D dose–response assay; type: cell-based; conditions: 24 h treatment, n = 3/dose
Summary of the method: as §1

[7] = test system: BT-474 human breast ductal carcinoma cells; experiment: 2D dose–response assay; type: cell-based; conditions: 24 h treatment, n = 3/dose
Summary of the method: as §1

[8] = test system: sheep erythrocytes; experiment: Hemolytic activity; type: cell-based; conditions: sheep RBC 2% v/v, 37 °C, 1 h
Summary of the method: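 Fresh sheep RBCs were washed in PBS pH 7.4 until the supernatant was clear, with 1000 rpm, 8 min spins. RBCs were exposed to test compound at 2000–5 μg/mL in PBS containing 5% DMSO, then centrifuged 1000 rpm, 8 min at RT. Supernatant absorbance was read at 540 nm, with 630 nm background. Controls: PBS/5% DMSO (negative) and 1% v/v Triton X-100 (positive).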

[9] = test system: osteoblasts; conditions: 5 μM; cited from earlier work
[10] = test system: MDA-MB-231 cells; experiment: CellTox Green cytotoxicity assay: cell lysis; type: cell-based, human; conditions: dosed at IC50; 1, 6, 12, 24 h post exposure
[11] = test system: MCF-7 human breast epithelial adenocarcinoma cells; experiment: 2D dose–response assay; type: cell-based; conditions: 24 h treatment, n = 3/dose
Summary of the method: as §1

[12] = test system: erythrocytes; conditions: therapeutic dose used for viral inactivation; cited from earlier work
[13] = Critical micelle concentration; type: physicochemical; conditions: 0.1 M NaHCO3, pH 8.7, 22 °C
Summary of the method: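 Surface tension across a concentration series was measured by Wilhelmy platinum-plate tensiometry on freshly prepared samples, in triplicate. Separate linear regressions were fitted to the declining and flat regions of the surface tension–concentration curve; their intersection gave the CMC.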

[14] = test system: nontumorigenic keratinocytes; conditions: 30 μM; cited from earlier work
[15] = test system: HeLa cells; conditions: cited from earlier work

Row | Substance | extent of cell lysis, BT-474 [1] | IC50 2D monolayer CCD1065SK HDF [2] [µg/mL] | IC50 2D monolayer AU565 [3] [µg/mL] | IC50 3D spheroids BT-474 [4] [µg/mL] | IC50 3D spheroids MDA-MB-231 [5] [µg/mL] | IC50 2D monolayer MDA-MB-231 [6] [µg/mL] | IC50 2D monolayer BT-474 [7] [µg/mL] | IC50 erythrocytes (50% of RBCs lysed) [8] [µg/mL] | cell viability, osteoblasts [9] [%] | extent of cell lysis, MDA-MB-231 [10] | IC50 2D monolayer MCF-7 [11] [µg/mL] | concentration at which rapid lysis of erythrocytes occurred [12] [µM] | CMC [13] [µg/mL] | cell viability, nontumorigenic keratinocytes [14] [%] | IC50 toward HeLa cells [15] [µg/mL]
1 | Surfactin [Compound 1, reference compound] | cell lysis of both BT-474 and MDA-MB-231 cells was observed | 180 | 110 | 330 | 140 | 84 | 21 | 38 | 100 | cell lysis of both BT-474 and MDA-MB-231 cells was observed | 24 | 40 | 9.5 | 100 | 
2 | C15-surfactin |  |  |  |  |  |  |  |  |  |  |  |  |  |  | 25.2
3 | C15-surfactin-O-methyl ester |  |  |  |  |  |  |  |  |  |  |  |  |  |  | 47.7
